Active and inactive are the calls of the source. The calls are words filed in the database; no cut-off is given here.
How the values were obtained:
Choristoneura fumiferana = assay: Toxicity against Choristoneura fumiferana assessed as reduction in body weight by diet incorporation assay; format: functional, organism-based
Procedure, shortened: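 Spruce budworm diet-incorporation bioassay with disease-free larvae. Extract dissolved in CH2Cl2, mixed into synthetic diet at 400 µg/g, solvent evaporated overnight. Ten second-instar larvae per cup, 3 cups per extract, held at 25 °C, 55% RH, 16 h light/day until fifth instar (about 1 week). Each larva weighed and head capsule width measured. ANOVA with Fisher's LSD; rugulosin positive control, CH2Cl2 negative control.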

Saccharomyces cerevisiae = assay: Toxicity against Saccharomyces cerevisiae by disc diffusion method; format: functional, organism-based
Procedure, shortened: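 Antifungal screen by disc diffusion. Dried extract, 50 mg dissolved in 1 mL CH2Cl2; 10 µL applied to each small filter disc under aseptic conditions, solvent left to evaporate overnight. Discs placed on malt extract agar plates inoculated with a lawn of yeast, incubated at 25 °C, and inhibition zones measured.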

Hep 3B2 = assay: Cytotoxicity against human Hep3B cells; format: functional, cell-based

| Compound | Activity (Choristoneura fumiferana) | Activity (Saccharomyces cerevisiae) | Activity (Hep 3B2) |
| --- | --- | --- | --- |
| COC(=O)c1c(O)c(C)cc2oc3cccc(O)c3c(=O)c12 | Active | Active |  |
| C[C@@H]1Cc2c(C=O)ccc(O)c2C(=O)O1 | Active | Active |  |
| Cc1ccc(O)c2c1C[C@@H](C)OC2=O | Active | Active |  |
| CCC[C@@H]1Cc2cc(OC)cc(O)c2C(=O)O1 | Active | Active |  |
| COc1cc(OC)c(C(=O)O)c(C(C)=O)c1 | Active | Active |  |
| COc1cc(OC)c2c(c1)C(C)OC2=O (stereo not drawn) | Active | Active |  |
| COC(=O)c1ccc(O)c2c1C[C@@H](C)OC2=O | Active | Active |  |
| C[C@@H]1Cc2cccc(O)c2C(=O)O1 | Active | Active |  |
| COC(=O)c1c(OC)cc(OC)cc1C(C)=O | Active | Active |  |
| OCCc1ccc(O)cc1 | Active | Active | inactive |
| CCCCC1=C(C)COC1=O | Active | Active |  |

Reference: ChEMBL document CHEMBL1155892, “Characterization of polyketide metabolites from foliar endophytes of Picea glauca” (J Nat Prod, 2008)
